ChEMBL document CHEMBL4364301 (Eur J Med Chem, 2019)

Legend:
DU-145 [1] = assay: Antiproliferative activity against human DU145 cells assessed as T/C value at 3.2 x 10^-1 uM incubated for 96 hrs by propidium iodide based 2D monolayer assay; assay type: functional
Procedure, shortened: (§1)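 After 24 h recovery, compound in medium or medium alone (control wells) was added at 10 half-log concentrations from 0.0032 to 100 µM, in triplicate, with at most 0.3% DMSO. After 96 h, wells were PBS-washed, stained with 7 µg/ml PI and 0.1% Triton X-100, and fluorescence read at 530/620 nm. IC50 came from a 4-parameter fit, geometric mean.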

DU-145 [2] = assay: Antiproliferative activity against human DU145 cells assessed as T/C value at 1 x 10^1 uM incubated for 96 hrs by propidium iodide based 2D monolayer assay; assay type: functional; procedure, shortened: as §1
VCaP [3] = assay: Antiproliferative activity against human VCaP cells assessed as T/C value at 1 x 10^2 uM incubated for 96 hrs by propidium iodide based 2D monolayer assay; assay type: functional
Procedure, shortened: as §1, with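 “Cells were kept in RPMI 1640 with 25 mM HEPES, 10% FCS and gentamicin at 37 °C under 5% CO2, and plated at 4,000-20,000 cells/well. After 24” for “After 24”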

CWR22R [4] = assay: Antiproliferative activity against human 22Rv1 cells assessed as T/C value at 1 x 10^-1 uM incubated for 96 hrs by propidium iodide based 2D monolayer assay; assay type: functional
Procedure, shortened: as §1, with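 “Cells were kept in RPMI 1640 with 25 mM HEPES, 10% FCS and gentamicin at 37 °C under 5% CO2, and plated at 4,000-20,000 cells/well. After 24” for “After 24”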

VCaP [5] = assay: Antiproliferative activity against human VCaP cells assessed as T/C value at 3.2 x 10^-2 uM incubated for 96 hrs by propidium iodide based 2D monolayer assay; assay type: functional
Procedure, shortened: (§2)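 VCaP cells in RPMI 1640 with 10% FCS at 37 °C, 5% CO2, seeded 4,000–20,000 cells/well and left 24 h before dosing. Compounds from DMSO stocks were diluted in half-log steps in medium, 10 concentrations 0.0032–100 μM, triplicate wells, max 0.3% DMSO. After 96 h, cells were washed, stained with 7 μg/ml propidium iodide plus 0.1% Triton X-100 for 1–2 h at room temperature, and fluorescence read at ex 530/em 620 nm.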

LNCaP [6] = assay: Antiproliferative activity against human LNCAP cells assessed as T/C value at 1 x 10^-1 uM incubated for 96 hrs by propidium iodide based 2D monolayer assay; assay type: functional
Procedure, shortened: as §1, with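 “Cells were kept in RPMI 1640 with 25 mM HEPES, 10% FCS and gentamicin at 37 °C under 5% CO2, and plated at 4,000-20,000 cells/well. After 24” for “After 24”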

DU-145 [7] = assay: Antiproliferative activity against human DU145 cells assessed as T/C value at 1 x 10^-1 uM incubated for 96 hrs by propidium iodide based 2D monolayer assay; assay type: functional; procedure, shortened: as §1
LNCaP [8] = assay: Antiproliferative activity against human LNCAP cells assessed as reduction in cell growth incubated for 96 hrs by propidium iodide based 2D monolayer assay; assay type: functional; procedure, shortened: as §1
LNCaP [9] = assay: Antiproliferative activity against human LNCAP cells assessed as T/C value at 3.2 x 10^1 uM incubated for 96 hrs by propidium iodide based 2D monolayer assay; assay type: functional
Procedure, shortened: as §1, with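 “Cells were kept in RPMI 1640 with 25 mM HEPES, 10% FCS and gentamicin at 37 °C under 5% CO2, and plated at 4,000-20,000 cells/well. After 24” for “After 24”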

VCaP [10] = assay: Antiproliferative activity against human VCaP cells assessed as T/C value at 3.2 x 10^1 uM incubated for 96 hrs by propidium iodide based 2D monolayer assay; assay type: functional; procedure, shortened: as §2
CWR22R [11] = assay: Antiproliferative activity against human 22Rv1 cells assessed as T/C value at 3.2 x 10^-3 uM incubated for 96 hrs by propidium iodide based 2D monolayer assay; assay type: functional
Procedure, shortened: as §1, with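 “Cells were kept in RPMI 1640 with 25 mM HEPES, 10% FCS and gentamicin at 37 °C under 5% CO2, and plated at 4,000-20,000 cells/well. After 24” for “After 24”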

DU-145 [12] = assay: Antiproliferative activity against human DU145 cells assessed as T/C value at 3.2 uM incubated for 96 hrs by propidium iodide based 2D monolayer assay; assay type: functional
Procedure, shortened: as §1, with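 “Cells were kept in RPMI 1640 with 25 mM HEPES, 10% FCS and gentamicin at 37 °C under 5% CO2, and plated at 4,000-20,000 cells/well. After 24” for “After 24”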

MCF7 [13] = assay: Antiproliferative activity against human MCF7 cells assessed as T/C value at 3.2 x 10^-2 uM incubated for 96 hrs by propidium iodide based 2D monolayer assay; assay type: functional
MCF7 [14] = assay: Antiproliferative activity against human MCF7 cells assessed as T/C value at 1 x 10^1 uM incubated for 96 hrs by propidium iodide based 2D monolayer assay; assay type: functional
MCF7 [15] = assay: Antiproliferative activity against human MCF7 cells assessed as T/C value at 3.2 x 10^-3 uM incubated for 96 hrs by propidium iodide based 2D monolayer assay; assay type: functional
MCF7 [16] = assay: Antiproliferative activity against human MCF7 cells assessed as T/C value at 1 x 10^2 uM incubated for 96 hrs by propidium iodide based 2D monolayer assay; assay type: functional
MCF7 [17] = assay: Antiproliferative activity against human MCF7 cells assessed as T/C value at 3.2 uM incubated for 96 hrs by propidium iodide based 2D monolayer assay; assay type: functional
[18] = molecular target: Voltage-gated inwardly rectifying potassium channel KCNH2 (Homo sapiens, UniProt Q12809); assay: Inhibition of human ERG expressed in CHO cells by whole-cell voltage-clamp analysis; assay type: cell-based
Procedure, shortened: (§3)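 CHO cells expressing hERG were held in Dulbecco's PBS with Ca/Mg, pH 7–7.2, at room temperature. Tail currents were recorded by automated whole-cell voltage clamp after 300 s exposure. […] Quinidine served as positive control and 0.25% DMSO buffer as negative control.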

[19] = Metabolic stability in liver microsomes (unknown origin) assessed as half life at 3 uM measured upto 45 mins in presence of NADPH by LC-MS/MS analysis; assay type: ADME, Microsome
Procedure, shortened: (§4)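 Pooled liver microsomes at 0.5 mg/mL protein in 0.1 M phosphate buffer pH 7.4 were incubated with 3 μM compound (0.25% DMSO) at 37 °C. Reactions were started with 1 mM NADPH and sampled at 0, 5, 15, 30 and 45 min. A minus-NADPH control ran for 45 min. Reactions were quenched in methanol and analysed by LC-MS/MS to give CLint and t1/2.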

[20] = Metabolic stability in liver microsomes (unknown origin) assessed as intrinsic clearance per mg of protein at 3 uM measured upto 45 mins in presence of NADPH by LC-MS/MS analysis; assay type: ADME, Microsome; conditions: read-out: CLH; procedure, shortened: as §4
[21] = Protein binding in plasma (unknown origin) at 5 uM by LC-MS/MS analysis; assay type: ADME, cell-free; conditions: read-out: PPB (converted)
Procedure, shortened: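 Compound at 5 μM final in 100% plasma was dialysed against pH 7.4 buffer by equilibrium dialysis at 37 °C. Both sides were quantified by LC-MS/MS, unbound fraction was calculated, and results are given as % bound from duplicate experiments.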

hERG (KCNH2) = hERG (KCNH2) (Homo sapiens, UniProt Q12809); assay: Inhibition of human ERG expressed in CHO cells at 25 uM by whole-cell voltage-clamp analysis relative to control; assay type: cell-based; conditions: CHO cells expressing human ERG; procedure, shortened: as §3
Sequence of hERG (KCNH2) (Q12809 whole entry): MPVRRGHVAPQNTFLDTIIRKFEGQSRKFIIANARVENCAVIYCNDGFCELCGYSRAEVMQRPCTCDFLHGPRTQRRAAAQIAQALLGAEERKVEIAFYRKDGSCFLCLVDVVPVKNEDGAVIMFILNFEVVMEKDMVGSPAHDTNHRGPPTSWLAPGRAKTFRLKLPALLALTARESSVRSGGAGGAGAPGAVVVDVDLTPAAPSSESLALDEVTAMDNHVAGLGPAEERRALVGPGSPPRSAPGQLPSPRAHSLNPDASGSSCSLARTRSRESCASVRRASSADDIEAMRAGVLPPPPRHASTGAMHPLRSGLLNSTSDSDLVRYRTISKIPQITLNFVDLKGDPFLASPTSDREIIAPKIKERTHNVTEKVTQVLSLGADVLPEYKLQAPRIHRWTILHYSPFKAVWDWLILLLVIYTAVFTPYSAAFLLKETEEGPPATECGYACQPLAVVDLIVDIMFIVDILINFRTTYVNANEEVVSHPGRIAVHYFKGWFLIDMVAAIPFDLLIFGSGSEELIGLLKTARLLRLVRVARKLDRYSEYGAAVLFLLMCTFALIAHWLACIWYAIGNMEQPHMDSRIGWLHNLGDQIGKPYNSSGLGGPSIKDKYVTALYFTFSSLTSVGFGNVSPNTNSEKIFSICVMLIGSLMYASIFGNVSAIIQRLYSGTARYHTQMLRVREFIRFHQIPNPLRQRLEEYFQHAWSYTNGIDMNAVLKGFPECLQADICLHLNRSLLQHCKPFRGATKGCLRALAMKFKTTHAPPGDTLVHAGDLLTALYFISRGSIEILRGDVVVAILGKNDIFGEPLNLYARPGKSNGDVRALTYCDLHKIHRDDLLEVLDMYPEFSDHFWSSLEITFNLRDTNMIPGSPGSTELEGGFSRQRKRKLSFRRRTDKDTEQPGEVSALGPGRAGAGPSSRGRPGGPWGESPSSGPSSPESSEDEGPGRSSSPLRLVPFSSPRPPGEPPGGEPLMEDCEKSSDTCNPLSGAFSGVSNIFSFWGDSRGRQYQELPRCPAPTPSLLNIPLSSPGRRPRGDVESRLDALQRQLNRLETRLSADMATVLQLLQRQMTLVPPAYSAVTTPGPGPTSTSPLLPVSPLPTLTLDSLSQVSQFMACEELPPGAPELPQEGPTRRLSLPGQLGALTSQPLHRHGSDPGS

Sequence of Voltage-gated inwardly rectifying potassium channel KCNH2 (Q12809 whole entry): as above

Compound | T/C (DU-145 [1]) | T/C (DU-145 [2]) | T/C (VCaP [3]) | T/C (CWR22R [4]) | T/C (VCaP [5]) | T/C (LNCaP [6]) | T/C (DU-145 [7]) | IC50 (LNCaP [8]) [µM] | IC70 (LNCaP [8]) [µM] | T/C (LNCaP [9]) [%] | T/C (VCaP [10]) | T/C (CWR22R [11]) | T/C (DU-145 [12]) | further results
CC1(C)C(=O)N(c2ccc(C#N)cc2C(F)(F)F)C(=S)N1c1cccc(S(F)(F)(F)(F)F)c1 | 110% | 96% | 57% | 102% | 88% | 94% | 103% | 4.1 | 19.9 | 32 | 57% | 104% | 116% | –
CC1(C)C(=O)N(c2ccc(C#N)cc2C(F)(F)F)C(=S)N1c1ccc(S(F)(F)(F)(F)F)cc1 | 115% | 53% | 47% | 98% | 103% | 77% | 114% | 3 | 5.34 | 10 | 64% | 106% | 102% | –
CC1(C)C(=O)N(c2cccc(S(F)(F)(F)(F)F)c2)C(=S)N1c1cccc(C(F)(F)F)c1 | 108% | 83% | 60% | 96% | 87% | 91% | 101% | 3.4 | 4.31 | 33 | 63% | 94% | 105% | –
CC(O)(CSc1cc(C(F)(F)F)cc(C(F)(F)F)c1)C(=O)Nc1cccc(C(F)(F)C(F)(F)F)c1 (racemic) | 135% | 22% | 11% | 106% | 98% | 97% | 135% | 3.9 | 4.68 | 6 | 20% | 104% | 133% | T/C (MCF7 [13]): 118%; T/C (MCF7 [14]): 36%; T/C (MCF7 [15]): 86%; T/C (MCF7 [16]): 5%; T/C (MCF7 [17]): 109%
CC(O)(COc1ccc(C(F)(F)C(F)(F)F)cc1)C(=O)Nc1cc(C(F)(F)F)cc(C(F)(F)F)c1 (racemic) | 123% | 13% | 2% | 107% | 90% | 96% | 113% | 2.7 | 3.04 | 2 | 6% | 106% | 108% | T/C (MCF7 [13]): 112%; T/C (MCF7 [14]): 26%; T/C (MCF7 [15]): 103%; T/C (MCF7 [16]): 3%; T/C (MCF7 [17]): 57%
CC(O)(COc1cccc(S(F)(F)(F)(F)F)c1)C(=O)Nc1cc(C(F)(F)F)cc(C(F)(F)F)c1 (racemic) | 117% | 6% | 6% | 99% | 90% | 98% | 119% | 3 | 3.1 | 1 | 5% | 107% | 105% | –
CC(O)(COc1ccc(S(F)(F)(F)(F)F)cc1)C(=O)Nc1cc(C(F)(F)F)cc(C(F)(F)F)c1 (racemic) | 115% | 16% | 6% | 106% | 96% | 100% | 109% | 1.9 | 2.45 | 2 | 4% | 102% | 104% | IC50 [18]: > 25 µM; half-life at 3 µM [19]: 7.5 h; microsomal CLint at 3 µM [20]: 3.08 µL/min/mg; fraction unbound at 5 µM [21]: 0.091; inhibition at 25 µM (hERG (KCNH2)): 13.4%
CC(O)(COc1cc(C(F)(F)F)cc(C(F)(F)F)c1)C(=O)Nc1cccc(S(F)(F)(F)(F)F)c1 (racemic) | 116% | 12% | 7% | 106% | 87% | 76% | 114% | 2.8 | 3 | 1 | 4% | 104% | 115% | –
CC(O)(COc1cccc(S(F)(F)(F)(F)F)c1)C(=O)Nc1ccc([N+](=O)[O-])c(C(F)(F)F)c1 (racemic) | 121 - 129% | 9 - 16% | 5 - 11% | 106 - 110% | 86 - 107% | 87 - 113% | 118 - 124% | 3.3 | 4.37 to 5.15 | -1 | 2 - 4% | 97 - 104% | 116% | IC50 [18]: > 25 µM; half-life at 3 µM [19]: 7.18 h; microsomal CLint at 3 µM [20]: 3.21 µL/min/mg; fraction unbound at 5 µM [21]: 0.015; inhibition at 25 µM (hERG (KCNH2)): 38.1%
CC(O)(COc1cc(C(F)(F)F)cc(C(F)(F)F)c1)C(=O)Nc1ccc(S(F)(F)(F)(F)F)cc1 (racemic) | 113% | 15% | 5% | 104% | 95% | 99% | 109% | 2.3 | 2.97 | 2 | 6% | 106% | 117% | –
CC(O)(COc1ccccc1C(F)(F)F)C(=O)Nc1ccc(S(F)(F)(F)(F)F)cc1 (racemic) | 107 - 132% | 1 - 20% | 5 - 10% | 93 - 107% | 87 - 93% | 83 - 84% | 108 - 127% | 1.2 | – | 1 | 3 - 11% | 101 - 106% | 15 - 117% | IC50 [18]: > 25 µM; half-life at 3 µM [19]: 1.05 h; microsomal CLint at 3 µM [20]: 22 µL/min/mg; fraction unbound at 5 µM [21]: 0.014; inhibition at 25 µM (hERG (KCNH2)): 26.3%
